Where a name gives a salt, the structure may show the parent alone.
Test system: CHO
Assay: Downmodulation of human CD4 expressed in CHO cells transfected with CD4-YFP construct assessed as decrease in fluorescence intensity after 24 hrs by flow cytometry analysis
Type: functional, cell-based
Details: Cricetulus griseus
How it was run: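 CHO cells stably expressing human CD4 fused at its C-terminus to YFP, exposed to a range of concentrations for 24 h at 37 °C. Cells were washed, fixed in 1% formaldehyde and analysed at once by flow cytometry with 488 nm excitation, reading YFP in FL-1. YFP median fluorescence intensity was expressed as % of untreated control after subtracting the background of nontransfected cells. IC50 is the 50% CD4 down-modulation point, reported as mean ± SD of three independent experiments (two for some).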

## C=C1CNCCCN(CC2CCCCC2)CCCN(S(=O)(=O)c2ccc(C)cc2)C1
read-out: IC50
  IC50: 19000 nM
read-out: pIC50 (converted)
  IC50: 18600 nM

## C=C1CN(S(=O)(=O)c2ccc(C)cc2)CCCN(CC2CCCCC2)CCCN(S(=O)(=O)c2ccc3ccccc3c2)C1
read-out: IC50
  IC50: 180 nM
read-out: pIC50 (converted)
  IC50: 178 nM

## C=C1CN(S(=O)(=O)c2ccc(C)cc2)CCCN(CC2CCCCC2)CCCN(S(=O)(=O)c2ccc([N+](=O)[O-])cc2)C1
read-out: IC50
  IC50: 760 nM
read-out: pIC50 (converted)
  IC50: 759 nM

## C=C1CN(S(=O)(=O)c2ccc(C)cc2)CCCN(CC2CCCCC2)CCCN(S(=O)(=O)c2ccc(C(C)(C)C)cc2)C1
read-out: IC50
  IC50: 780 nM
read-out: pIC50 (converted)
  IC50: 776 nM

## C=C1CN(S(=O)(=O)c2ccc(OC)cc2)CCCN(CC2CCCCC2)CCCN(S(=O)(=O)c2ccc(OC)cc2)C1
read-out: IC50
  IC50: 130 nM
read-out: pIC50 (converted)
  IC50: 135 nM

## C=C1CN(S(=O)(=O)c2ccc(C)cc2)CCCN(CC2CCCCC2)CCCN(S(=O)(=O)c2ccccc2[N+](=O)[O-])C1
read-out: IC50
  IC50: 220 nM
read-out: pIC50 (converted)
  IC50: 224 nM

## C=C1CN(S(=O)(=O)c2ccc(C)cc2)CCCN(Cc2ccccc2)CCCN(S(=O)(=O)c2ccc(OC)cc2)C1
read-out: IC50
  IC50: 300 nM
read-out: pIC50 (converted)
  IC50: 295 nM

## C=C1CN(S(=O)(=O)c2ccc(C)cc2)CCCN(CC2CCCCC2)CCCN(S(=O)(=O)c2ccc(Cl)cc2)C1
read-out: IC50
  IC50: 360 nM
read-out: pIC50 (converted)
  IC50: 363 nM

## C=C1CN(S(=O)(=O)c2ccc(OC)cc2)CCCN(CC2CCCCC2)CCCN(S(=O)(=O)c2cccc3c(N(C)C)cccc23)C1
read-out: IC50
  IC50: 730 nM
read-out: pIC50 (converted)
  IC50: 724 nM

## C=C1CN(S(=O)(=O)c2ccc(OC)cc2)CCCN(Cc2ccccc2)CCCN(S(=O)(=O)c2ccc(OC)cc2)C1
read-out: IC50
  IC50: 230 nM
read-out: pIC50 (converted)
  IC50: 229 nM

## C=C1CN(S(=O)(=O)c2ccc(C)cc2)CCCN(CC2CCCCC2)CCCN(S(=O)(=O)c2cccc3cnccc23)C1
read-out: IC50
  IC50: > 25000 nM
read-out: pIC50 (converted)
  IC50: 22900 nM

## C=C1CN(S(=O)(=O)c2ccc(C)cc2)CCCN(Cc2ccccc2)CCCN(S(=O)(=O)c2cccc3c(N(C)C)cccc23)C1
read-out: IC50
  IC50: 5900 nM
read-out: pIC50 (converted)
  IC50: 5890 nM

## C=C1CN(S(=O)(=O)c2ccc(C)cc2)CCCN(CC2CCCCC2)CCCN(S(=O)(=O)c2ccc(C)cc2)C1
read-out: IC50
  IC50: 190 nM
read-out: pIC50 (converted)
  IC50: 186 nM

## C=C1CN(S(=O)(=O)c2ccc(C)cc2)CCCN(Cc2ccccc2)CCCN(S(=O)(=O)c2ccc(C)cc2)C1 [CYCLOTRIAZADISULFONAMIDE HYDROCHLORIDE]
read-out: IC50
  IC50: 560 nM
read-out: pIC50 (converted)
  IC50: 562 nM

## C=C1CN(S(=O)(=O)c2ccc(C)cc2)CCCN(CC2CCCCC2)CCCN(S(=O)(=O)c2cccc3c(N(C)C)cccc23)C1
read-out: IC50
  IC50: 1060 nM
read-out: pIC50 (converted)
  IC50: 1070 nM

## C=C1CN(S(=O)(=O)c2ccc(C)cc2)CCCN(CC2CCCCC2)CCCN(S(=O)(=O)c2ccc(OC)cc2)C1
read-out: IC50
  IC50: 46 nM
read-out: pIC50 (converted)
  IC50: 45.7 nM

## C=C1CN(S(=O)(=O)c2ccccc2)CCCN(CC2CCCCC2)CCCN(S(=O)(=O)c2ccc(C)cc2)C1
read-out: IC50
  IC50: 430 nM
read-out: pIC50 (converted)
  IC50: 437 nM

## C=C1CN(S(=O)(=O)c2ccc(C)cc2)CCCN(CC2CCCCC2)CCCN(S(=O)(=O)c2cccc3ccccc23)C1
read-out: IC50
  IC50: 940 nM
read-out: pIC50 (converted)
  IC50: 933 nM

Source: ChEMBL document CHEMBL1817570, “Unsymmetrical cyclotriazadisulfonamide (CADA) compounds as human CD4 receptor down-modulating agents” (J Med Chem, 2011)
